Laboratory results: ChEMBL document CHEMBL1139591, “Synthesis and antibacterial activity of dihydro-1,2-oxazine and 2-pyrazoline oxazolidinones: novel analogs of linezolid” (2005)
≈ marks a conversion by molar mass, not a printed value.

Assays:
Format in all cases: functional
Enterococcus faecium = assay: Minimum inhibitory concentration against Enterococcus faecium A24885
Outline: (§1)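 Broth microdilution per NCCLS guidance in Mueller-Hinton medium; final inoculum about 5×10^5 cfu/mL; plates incubated 18 h at 35 °C in ambient air. MIC taken as the lowest drug concentration preventing visible growth, in µg/mL.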

Enterococcus faecalis = assay: Minimum inhibitory concentration against Enterococcus faecalis A20688; outline: as §1
Staphylococcus aureus [1] = assay: Minimum inhibitory concentration against Staphylococcus aureus A15090
Outline: (§2)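 Broth microdilution per NCCLS guidance in Mueller-Hinton medium. Final inoculum about 5×10^5 cfu/mL. Plates incubated at 35 °C for 18 h in ambient air. MIC taken as the lowest drug concentration that prevented visible growth.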

Streptococcus pneumoniae = assay: Minimum inhibitory concentration against Streptococcus pneumoniae A9585
Outline: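 Broth microdilution following NCCLS recommendations, using Todd Hewitt broth for streptococci; final inoculum approx. 5×10^5 cfu/mL; incubation 35 °C for 18 h in 5% CO₂. MIC read as the lowest drug concentration preventing growth, µg/mL.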

Staphylococcus aureus [2] = assay: Minimum inhibitory concentration against heterogeneously methicillin-resistant Staphylococcus aureus A27218; outline: as §2
Staphylococcus aureus [3] = assay: Minimum inhibitory concentration against homogeneously methicillin-resistant Staphylococcus aureus A27223; outline: as §2
Staphylococcus aureus [4] = assay: Minimum inhibitory concentration against homogeneously methicillin-resistant Staphylococcus aureus A27223 in the presence of 50% calf serum
Outline: (§3)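 Broth microdilution per NCCLS guidance in Mueller-Hinton medium supplemented with 50% calf serum. Final inoculum about 5×10^5 cfu/mL. Incubated at 35 °C for 18 h in ambient air. MIC read as the lowest drug concentration that prevented visible growth.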

Staphylococcus aureus [5] = assay: Minimum inhibitory concentration against heterogeneously methicillin-resistant Staphylococcus aureus A27218 in the presence of 50% calf serum; outline: as §3
Staphylococcus aureus [6] = assay: Minimum inhibitory concentration against Staphylococcus aureus A15090 in the presence of 50% calf serum; outline: as §3

Structure (SMILES)	MIC (Enterococcus faecium)	MIC (Enterococcus faecalis)	MIC (Staphylococcus aureus [1])	MIC (Streptococcus pneumoniae)	MIC (Staphylococcus aureus [2])	MIC (Staphylococcus aureus [3])	MIC (Staphylococcus aureus [4])	MIC (Staphylococcus aureus [5])	MIC (Staphylococcus aureus [6])
CC(=O)NC[C@H]1CN(c2ccc(N3CCN(C(=O)CO)CC3)c(F)c2)C(=O)O1 [EPEREZOLID]	2 µg/mL (≈ 5.07 µM)	2 µg/mL (≈ 5.07 µM)	1 µg/mL (≈ 2.54 µM)	0.5 µg/mL (≈ 1.27 µM)	1 µg/mL (≈ 2.54 µM)	1 µg/mL (≈ 2.54 µM)			
CC(=O)NC[C@H]1CN(c2ccc(N3CCCCN3C(C)=O)c(F)c2)C(=O)O1	32 µg/mL (≈ 84.6 µM)	32 µg/mL (≈ 84.6 µM)	32 µg/mL (≈ 84.6 µM)	4 µg/mL (≈ 10.6 µM)	32 µg/mL (≈ 84.6 µM)	16 µg/mL (≈ 42.3 µM)			
CC(=O)NC[C@H]1CN(c2ccc(N3CCCN3C(C)=O)c(F)c2)C(=O)O1	32 µg/mL (≈ 87.8 µM)	32 µg/mL (≈ 87.8 µM)	32 µg/mL (≈ 87.8 µM)	0.5 µg/mL (≈ 1.37 µM)	32 µg/mL (≈ 87.8 µM)	16 µg/mL (≈ 43.9 µM)			
CC(=O)NC[C@H]1CN(c2ccc(N3CCC=N3)c(F)c2)C(=O)O1	4 µg/mL (≈ 12.5 µM)	2 µg/mL (≈ 6.24 µM)	1 µg/mL (≈ 3.12 µM)	1 µg/mL (≈ 3.12 µM)	1 µg/mL (≈ 3.12 µM)	1 µg/mL (≈ 3.12 µM)	1 µg/mL	1 µg/mL	1 µg/mL
CC(=O)NC[C@H]1CN(c2ccc(NO)cc2)C(=O)O1	4 µg/mL (≈ 15.1 µM)	8 µg/mL (≈ 30.2 µM)	0.5 µg/mL (≈ 1.88 µM)	4 µg/mL (≈ 15.1 µM)	4 µg/mL (≈ 15.1 µM)	2 µg/mL (≈ 7.54 µM)			
CC(=O)NC[C@H]1CN(c2ccc(N3OC4C=CC3CC4)cc2)C(=O)O1 (stereo not given in full)	16 µg/mL (≈ 46.6 µM)	32 µg/mL (≈ 93.2 µM)	16 µg/mL (≈ 46.6 µM)	16 µg/mL (≈ 46.6 µM)	8 µg/mL (≈ 23.3 µM)	4 µg/mL (≈ 11.6 µM)			
CC(=O)NC[C@H]1CN(c2ccc(N3CC=CCO3)cc2)C(=O)O1	2 µg/mL (≈ 6.3 µM)	4 µg/mL (≈ 12.6 µM)	1 µg/mL (≈ 3.15 µM)	2 µg/mL (≈ 6.3 µM)	2 µg/mL (≈ 6.3 µM)	1 µg/mL (≈ 3.15 µM)	1 µg/mL	2 µg/mL	1 µg/mL
CC(=O)NC[C@H]1CN(c2ccc([N+](=O)[O-])cc2)C(=O)O1	4 µg/mL (≈ 14.3 µM)	4 µg/mL (≈ 14.3 µM)	0.5 µg/mL (≈ 1.79 µM)	2 µg/mL (≈ 7.16 µM)	2 µg/mL (≈ 7.16 µM)	1 µg/mL (≈ 3.58 µM)			
CC(=O)NC[C@H]1CN(c2ccc(N3CCOCC3)c(F)c2)C(=O)O1 [LINEZOLID]	2 µg/mL (≈ 5.93 µM)		1 µg/mL (≈ 2.96 µM)						
CC(=O)NC[C@H]1CN(c2ccc(N=O)cc2)C(=O)O1	2 µg/mL (≈ 7.6 µM)	4 µg/mL (≈ 15.2 µM)	2 µg/mL (≈ 7.6 µM)	1 µg/mL (≈ 3.8 µM)	2 µg/mL (≈ 7.6 µM)	1 µg/mL (≈ 3.8 µM)			
CC(=O)NC[C@H]1CN(c2ccc(N)cc2)C(=O)O1	128 µg/mL (≈ 513 µM)	128 µg/mL (≈ 513 µM)	16 µg/mL (≈ 64.2 µM)	16 µg/mL (≈ 64.2 µM)	128 µg/mL (≈ 513 µM)	64 µg/mL (≈ 257 µM)			
CC(=O)NC[C@H]1CN(c2ccc([N+](=O)[O-])c(F)c2)C(=O)O1	> 128 µg/mL	> 128 µg/mL	> 128 µg/mL	64 µg/mL (≈ 215 µM)	128 µg/mL (≈ 431 µM)	128 µg/mL (≈ 431 µM)			
CC(=O)NC[C@H]1CN(c2ccc(N3CC(C)=C(C)CO3)cc2)C(=O)O1	8 µg/mL (≈ 23.2 µM)	16 µg/mL (≈ 46.3 µM)	4 µg/mL (≈ 11.6 µM)	8 µg/mL (≈ 23.2 µM)	8 µg/mL (≈ 23.2 µM)	4 µg/mL (≈ 11.6 µM)			
